# Measurements of several laboratories.
# Compare with care: the assays were run in different laboratories.
# Action: inhibitor
# BCHE: Cholinesterase (BCHE, Equus caballus, UniProt P81908)
SMILES,target,test,test system,IC50 [µM]
O=C(O)C(/C=C/c1c(Cl)cccc1Cl)=N\Nc1nc(-c2ccc(Cl)cc2)cs1,BCHE,enzyme activity,,7.36
COc1cc(/C=C/C(=O)NC2CCN(Cc3ccccc3)CC2)ccc1OC(=O)N(C)C,BCHE,"enzyme activity, Ellman",,9.6
CC(C)(C)OC(=O)NC1CCCN(C(=O)/C=C/c2cccc(F)c2)C1 (stereo not shown),BCHE,"enzyme activity, Ellman",,15.3
CC(=O)c1c(C)c2cnc(Nc3ccc(C4CCN(CCS(C)(=O)=O)CC4)cn3)nc2n(C2CCCC2)c1=O,"Cytochrome P450 2B6 (CYP2B6, Homo sapiens, UniProt P20813)",enzyme activity,"human, liver microsomes",> 10
O=C(N1CCC2(CC1)C[C@H](CN1CCCCS1(=O)=O)CCO2)C1(c2ccccc2)CCCC1,"DHX58 (Homo sapiens, UniProt Q96C10)",ATPase activity,,> 50
O=C(O)C(/C=C/c1c(Cl)cccc1Cl)=N\Nc1nc(-c2ccc(Br)cc2)cs1,BCHE,enzyme activity,,8.47
CCN(C)C(=O)Oc1ccc(CCC(=O)N(CC)Cc2ccccc2)cc1OC,BCHE,"enzyme activity, Ellman",,12.7
COc1ccc(OC)c(/C=C/C(=O)N2CCCC(NC(=O)OC(C)(C)C)C2)c1 (stereo not shown),BCHE,"enzyme activity, Ellman",,> 50
COc1cc(/C=C/C(=O)NC2CCN(Cc3ccccc3)CC2)ccc1OC(=O)N1CCCC1,BCHE,"enzyme activity, Ellman",,3.4
CC(C)(C)OC(=O)NC1CCCN(C(=O)/C=C/c2ccc(Br)cc2)C1 (stereo not shown),BCHE,"enzyme activity, Ellman",,38.1
CCN(CC)C(=O)Oc1ccc(/C=C/C(=O)NC2CCN(Cc3ccccc3)CC2)cc1,BCHE,"enzyme activity, Ellman",,15.2
CC(C)(C)OC(=O)NC1CCCN(C(=O)/C=C/c2cccc([N+](=O)[O-])c2)C1 (stereo not shown),BCHE,"enzyme activity, Ellman",,> 50
O=C(O)C(/C=C/c1c(Cl)cccc1Cl)=N\Nc1nc(-c2ccc(F)cc2)cs1,BCHE,enzyme activity,,4.04
CN(C)C(=O)Oc1ccc(/C=C/C(=O)NC2CCN(Cc3ccccc3)CC2)cc1,BCHE,"enzyme activity, Ellman",,11.5
CC(C)(C)OC(=O)NC1CCCN(C(=O)C=Cc2ccccc2)C1 (stereo not shown),BCHE,"enzyme activity, Ellman",,43.7
CN1CC[C@@]2(C)c3cc(OC(=O)Nc4ccccc4)ccc3N(C)[C@@H]12,"Aldehyde dehydrogenase, dimeric NADP-preferring (ALDH3A1, Homo sapiens, UniProt P30838)","enzyme activity, fluorescence",,< 10
